In ChEMBL document CHEMBL1142511, “[(18)F]-labeled isoindol-1-one and isoindol-1,3-dione derivatives as potential PET imaging agents for detection of beta-amyloid fibrils” (Bioorg Med Chem Lett, 2008):

Test: Displacement of [125I]TZDM from amyloid beta 1 to 42 aggregates
In short: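 Competitive binding against aggregated Aβ1–42 with [125I]TZDM as radioligand. Non-specific binding defined with 2 µM thioflavin T. Incubated 3 h at room temperature. Bound and free radioactivity separated by vacuum filtration through GF/B filters, followed by two washes with 10% EtOH at room temperature. IC50 converted to Ki by the Cheng–Prusoff equation.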

Row | Compound | Ki [nM]
1 | CNc1ccc(N2Cc3cc(OCCCF)ccc3C2=O)cc1 | 0.51
2 | Nc1ccc(N2Cc3cc(OCCF)ccc3C2=O)cc1 | 0.61
3 | CN(C)c1ccc(N2Cc3cc(OCCF)ccc3C2=O)cc1 | 0.3
4 | CNc1ccc(N2Cc3cc(OCCF)ccc3C2=O)cc1 | 0.91
5 | CN(C)c1ccc(N2Cc3cc(OCCCF)ccc3C2=O)cc1 | 0.71
6 | CNc1ccc(-c2nc3ccc(O)cc3s2)cc1 [PITTSBURGH COMPOUND B UNLABELLED] | 0.77
7 | Nc1ccc(N2Cc3cc(OCCCF)ccc3C2=O)cc1 | 0.4

Next, values leading:

Row | Ki [nM] | Compound
8 | 0.74 | Nc1ccc(N2C(=O)c3ccc(OCCCF)cc3C2=O)cc1
9 | 0.69 | CN(C)c1ccc(N2C(=O)c3ccc(OCCF)cc3C2=O)cc1
10 | 0.78 | CNc1ccc(N2C(=O)c3ccc(OCCCF)cc3C2=O)cc1
11 | 0.85 | CN(C)c1ccc(N2C(=O)c3ccc(OCCCF)cc3C2=O)cc1
12 | 0.6 | CNc1ccc(N2C(=O)c3ccc(OCCF)cc3C2=O)cc1
13 | 0.59 | Nc1ccc(N2C(=O)c3ccc(OCCF)cc3C2=O)cc1
